A selection: hits, their analogues and other compounds. The true share with any hit is near 3.8%.
Kir21 block – inhibitors of mouse Kir2.1 inward-rectifier potassium channel; HEK293-Kir2.1, FluxOR thallium flux fluorescence; hits give low values; actives 0.85% (n = 310,000); Inward rectifier potassium channel 2 (Mus musculus), P35561; AID 1672, 2009; B-score at 10 µM;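 active = fluorescence ratio B-score at or below minus 3 SD of library scores, with starting-brightness B-score within 2 SD, cut at about -4.2 in these data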;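 note: channel flux triggered by added potassium and thallium sulfate stimulus; B-score of peak minus minimum fluorescence over baseline after thallium stimulus; more negative B-score means stronger Kir2.1 block with less thallium influx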
hERG protect – hERG rescue from dofetilide block, primary screen, cell-based, CHO-hERG, FluxOR thallium flux, dofetilide IC70; actives 0.51% (n = 310,000); AID 1511, 2009; activation (rescue from dofetilide block), less the hit threshold, % at 10 µM; Voltage-gated inwardly rectifying potassium channel KCNH2 (Homo sapiens), Q12809; dofetilide IC70 present;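 active = activation above the mean of controls blocked by dofetilide plus 5 SD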;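 note: thallium influx through hERG after potassium depolarization seen as dye fluorescence rise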
KCNK9 block – KCNK9 potassium channel inhibitors, primary screen, HEK293 cells, thallium flux; Potassium channel subfamily K member 9 (Homo sapiens), Q9NPC2; FluxOR thallium flux fluorescence; hits give low values; B-score at 10 µM; actives 1.2% (n = 310,000); AID 488922, 2010;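 active = ratio B-score over 3 SD below the library mean, with starting fluorescence within 5 SD of its mean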;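 note: negative B-score means less thallium flux so channel inhibition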
KCNK3 block – human KCNK3 channel inhibitors, primary screen, CHO cells, FluxOR thallium flux, B-score. FluxOR fluorescence; hits give low values. Potassium channel subfamily K member 3 (Homo sapiens), O14649. B-score at 10 µM. actives 0.84% (n = 340,000);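 active = B-score under library mean minus 4 SD, starting fluorescence ratio at most library mean plus 5 SD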;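 note: more negative B-score means stronger inhibition of thallium flux through KCNK3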
KCNQ1 block – inhibitors of human KCNQ1 channel, primary screen, cell-based, thallium flux, high-throughput. CHO-K1 KCNQ1, FluxOR thallium flux fluorescence; hits give high values. B-score at 10 µM. actives 1.3% (n = 310,000);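 active = compounds whose thallium flux B-score, printed positive for inhibition, exceeds three library SD while starting fluorescence stays within three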;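 note: channel opened by potassium depolarization with thallium stimulus after 20 min compound exposure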
Target sequence (P51787 whole entry, looked up): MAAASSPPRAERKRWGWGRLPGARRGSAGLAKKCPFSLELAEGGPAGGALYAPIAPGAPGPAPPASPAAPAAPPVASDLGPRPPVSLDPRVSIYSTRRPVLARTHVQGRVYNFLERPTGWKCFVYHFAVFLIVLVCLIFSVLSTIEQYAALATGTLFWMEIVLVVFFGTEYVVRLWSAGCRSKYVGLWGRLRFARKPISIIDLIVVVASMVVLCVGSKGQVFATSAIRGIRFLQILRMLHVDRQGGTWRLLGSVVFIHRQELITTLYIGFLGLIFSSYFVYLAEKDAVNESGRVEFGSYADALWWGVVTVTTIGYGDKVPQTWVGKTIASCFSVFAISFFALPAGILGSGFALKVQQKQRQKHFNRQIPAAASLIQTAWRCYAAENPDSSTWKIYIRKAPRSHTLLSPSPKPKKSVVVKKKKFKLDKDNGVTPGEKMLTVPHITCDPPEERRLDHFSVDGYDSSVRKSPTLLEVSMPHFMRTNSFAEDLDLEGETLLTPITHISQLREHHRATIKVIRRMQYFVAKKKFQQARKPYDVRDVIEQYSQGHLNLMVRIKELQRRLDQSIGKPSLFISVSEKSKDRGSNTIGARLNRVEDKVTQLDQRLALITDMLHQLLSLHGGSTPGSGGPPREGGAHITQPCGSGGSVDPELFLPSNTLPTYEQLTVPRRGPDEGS
KCNQ1 act – potentiators or activators of KCNQ1 channel, primary screen, cell-based, thallium flux, high-throughput; B-score at 10 µM; CHO-K1 KCNQ1, thallium flux FluxOR fluorescence; hits give high values; Potassium voltage-gated channel subfamily KQT member 1 (Homo sapiens), P51787; actives 0.35% (n = 310,000);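 active = fluorescence ratio B-score, a plate-corrected score, at least three library SD, with initial intensity B-score within 5 SD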
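Test system: CHO-K1 cells stably expressing KCNQ1 / Medium: assay buffer / Also added: depolarizing K+/Tl+ stimulus, K2SO4 and Tl2SO4 each 12.5 mM in 5x stock / Incubation: 90 min dye loading and 20 min compound exposure, both at room temperature / Signal: thallium influx via FluxOR fluorescence, kinetic imaging / Evaluation: B score of baseline-normalized fluorescence ratio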
KCNK9 block conf – KCNK9 potassium channel inhibitors, confirmation, HEK293 cells, thallium flux, duplicate. actives 43% (n = 4,900). FluxOR thallium flux fluorescence. shares compounds with KCNK9 block. inhibition, % at 10 µM;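 active = thallium signal inhibited by more than 5 SD of the compound-free buffer control wells, on both duplicate plates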;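 note: 0% = assay buffer control wells without compound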
Kir21 sel – mouse Kir2.1 channel inhibition, confirmation, selectivity assay for KCNK9 modulator project, cell-based, HEK293, thallium flux; shares compounds with KCNK9 block; Kir2.1 cells, FluxOR thallium flux fluorescence; inhibition, % at 10 µM; actives 4% (n = 4,900); AID 492993, 2010;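 active = thallium signal drop more than 5 SD beyond the mean of the no-compound control wells, seen in both duplicate plates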;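 note: signal is fluorescence rise after thallium addition divided by baseline fluorescence; plate controls were assay buffer only for no effect and full block by chlorpromazine control for full effect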
HEK293 Tl ctr – thallium flux in non-induced HEK293 cells, confirmation, counter-screen for KCNK9 inhibitor project, cell-based, second counter screen, non-induced KCNK9-HEK293 | shares compounds with KCNK9 block | FluxOR thallium flux | AID 492997, 2010 | actives 40% (n = 4,900) | inhibition, % at 10 µM;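 active = thallium signal drop beyond 5 SD of the untreated control mean, on both duplicate plates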;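 note: plate controls were buffer only IC0 wells for no effect and SID17386958 at its maximal inhibitory level for full effect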
KCNK3 confirm – retest of human KCNK3 channel inhibitors, confirmation, CHO cells, FluxOR thallium flux, triplicate | FluxOR fluorescence; 0% buffer, 100% carvedilol maximal block | shares compounds with KCNK3 block | AID 651638, 2012 | actives 99% (n = 2,400) | ratio percent of control, % at 10 µM;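 active = ratio percent of control, averaged over triplicates, above buffer control mean plus 5 SD, cut at about 64% in these data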;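 note: ratio is the fluorescence rise from min to max over baseline after thallium stimulus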
KCNK3 uninduced – thallium flux inhibition in non-induced cells, primary screen, counter-screen for KCNK3 inhibitor project, cell-based, non-induced KCNK3 line, FluxOR thallium, triplicate | actives 40% (n = 2,400) | non-induced KCNK3 parental cells; hits give low values | thallium flux ratio (lower = more inhibition) at 10 µM | shares compounds with KCNK3 block;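 active = thallium flux ratio, averaged over three wells, more than 5 SD below the buffer control mean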;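 note: host cells are CHO cells without KCNK3 induction; ratio is peak minus trough fluorescence over baseline then normalized to buffer controls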
Starred values were filed as active, the others as inactive.

For CCSc1nc2ccccc2n1CCOc1ccccc1 the results were Kir21 block -1.2, hERG protect -3, KCNK9 block -12*, KCNK3 block -11*, KCNQ1 block inactive, KCNQ1 act inactive, KCNK9 block conf 28%*, Kir21 sel inactive, HEK293 Tl ctr 30%*, KCNK3 confirm 120* and KCNK3 uninduced inactive.
For O=C(c1ccco1)N(CCC(c1ccccc1)c1ccco1)Cc1ccc(F)cc1 (stereo not given) the results were Kir21 block -4.4*, hERG protect -19, KCNK9 block -14*, KCNK3 block -11*, KCNQ1 block inactive, KCNQ1 act inactive, KCNK9 block conf 66%*, Kir21 sel 40%*, HEK293 Tl ctr 31%*, KCNK3 confirm 95* and KCNK3 uninduced 0.15*.
CCC(C(=O)NC(C)(C)C)N(C(=O)Cn1nnc(-c2ccccc2F)n1)c1cccc2c1CCCC2 (stereo not given) was read as Kir21 block -0.05, hERG protect -19, KCNK9 block inactive, KCNK3 block inactive, KCNQ1 block inactive and KCNQ1 act inactive.
Screening Cc1ccc(O)c(C(=O)c2cnc3c(c2)COc2ccccc2-3)c1 returned Kir21 block -0.4, hERG protect -10, KCNK9 block -15*, KCNK3 block inactive, KCNQ1 block inactive, KCNQ1 act inactive, KCNK9 block conf 41%*, Kir21 sel inactive, HEK293 Tl ctr 28%*, KCNK3 confirm 96* and KCNK3 uninduced inactive.
For Cc1ccc(F)c(NC(=O)/C(C#N)=C(\O)c2ccc(C(C)(C)C)cc2)c1 the results were Kir21 block 0.8, hERG protect -11, KCNK9 block inactive, KCNK3 block inactive, KCNQ1 block 7*, KCNQ1 act inactive, KCNK9 block conf inactive, Kir21 sel inactive and HEK293 Tl ctr inactive.
Screening COC(=O)c1nn(-c2ccccc2)c(-c2ccccc2)c1C(=O)c1ccccc1 returned Kir21 block 0.41, hERG protect -11, KCNK9 block -9.4*, KCNK3 block -8.9*, KCNQ1 block inactive, KCNQ1 act inactive, KCNK9 block conf 48%*, Kir21 sel inactive, HEK293 Tl ctr inactive, KCNK3 confirm 106* and KCNK3 uninduced inactive.
CCOC(=O)N1CCN(CC(O)COc2ccc3c(c2)CCC3)CC1 (stereo not given) was read as Kir21 block 0.7, hERG protect -4, KCNK9 block inactive, KCNK3 block inactive, KCNQ1 block inactive and KCNQ1 act inactive.
`O=C(CN1CCN(C(=O)C2CCCO2)CC1)Nc1ccc(Cl)cc1` (stereo not given) gave Kir21 block -0.77, hERG protect -5, KCNK9 block inactive, KCNK3 block inactive, KCNQ1 block inactive and KCNQ1 act inactive.
CCn1c(/C=C/c2ccccc2)nc2ccccc21 was read as Kir21 block -0.95, hERG protect -13, KCNK9 block inactive, KCNK3 block inactive, KCNQ1 block inactive and KCNQ1 act inactive.
For CC1(C)Cc2cccc(C(=O)Nc3ccc(Cl)cc3)c2O1 the results were Kir21 block 0.99, hERG protect -10, KCNK9 block -11*, KCNK3 block -12*, KCNQ1 block inactive, KCNQ1 act inactive, KCNK9 block conf 46%*, Kir21 sel inactive, HEK293 Tl ctr inactive, KCNK3 confirm 89* and KCNK3 uninduced 0.16*.
For COc1ccc(C(=O)NNC(=O)COC(=O)c2sccc2C)cc1 the results were KCNK3 block inactive.
Cc1ccc(OCCOCCOc2cccc3cccnc23)c(Br)c1 was read as Kir21 block -1.9, hERG protect -10, KCNK9 block inactive, KCNK3 block inactive, KCNQ1 block inactive, KCNQ1 act inactive, KCNK9 block conf inactive, Kir21 sel inactive and HEK293 Tl ctr inactive.
CCCN(/C=N/c1sc2c(c1C#N)CCCCC2)CCC was read as Kir21 block -1.5, hERG protect -20, KCNK9 block -19*, KCNK3 block -11*, KCNQ1 block inactive, KCNQ1 act inactive, KCNK9 block conf 69%*, Kir21 sel inactive, HEK293 Tl ctr 48%*, KCNK3 confirm 105* and KCNK3 uninduced inactive.
Screening CCN(CC(=O)Nc1c(F)cccc1F)C(=O)/C=C/c1ccc(Br)s1 returned Kir21 block 0.73, hERG protect -5, KCNK9 block inactive, KCNK3 block inactive, KCNQ1 block inactive and KCNQ1 act inactive.
Screening Cc1cccc(Oc2cc(NC(=O)c3ccccc3)cc([N+](=O)[O-])c2)c1 returned Kir21 block -0.96, hERG protect -19, KCNK9 block -12*, KCNK3 block -12*, KCNQ1 block 6*, KCNQ1 act inactive, KCNK9 block conf 64%*, Kir21 sel inactive, HEK293 Tl ctr 39%*, KCNK3 confirm 133* and KCNK3 uninduced 0.15*.
COc1cccc2c1-c1c(C(=O)O)cccc1C2=O was read as Kir21 block -1.4, hERG protect -9, KCNK9 block inactive, KCNK3 block inactive, KCNQ1 block inactive, KCNQ1 act inactive, KCNK9 block conf inactive, Kir21 sel inactive and HEK293 Tl ctr inactive.
